Data set [1] can be described thus: Lipophilicity, log D of the compound at pH 7.4. The class given is physicochemical. The settings on record: buffer.
A further data set deals with T1, Squalene synthase (Rattus norvegicus, UniProt Q02769).
T1 sequence (Q02769 whole entry): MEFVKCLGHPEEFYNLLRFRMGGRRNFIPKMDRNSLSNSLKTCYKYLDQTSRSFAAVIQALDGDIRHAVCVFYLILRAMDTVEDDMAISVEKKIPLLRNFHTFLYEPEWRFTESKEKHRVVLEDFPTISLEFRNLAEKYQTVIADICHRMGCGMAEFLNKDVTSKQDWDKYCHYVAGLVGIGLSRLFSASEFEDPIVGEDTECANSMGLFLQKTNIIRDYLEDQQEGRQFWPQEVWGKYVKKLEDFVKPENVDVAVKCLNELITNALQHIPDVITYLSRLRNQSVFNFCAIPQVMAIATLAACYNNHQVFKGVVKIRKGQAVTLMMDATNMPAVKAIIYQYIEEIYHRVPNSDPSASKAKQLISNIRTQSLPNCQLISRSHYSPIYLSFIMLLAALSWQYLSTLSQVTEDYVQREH
In words: Inhibition of rat hepatic microsomal squalene synthase using [3H]FPP as substrate after by scintillation spectrophotometry.

Data set [2] deals with Rattus norvegicus. In words: Inhibition of cholesterol synthesis in Wistar rat at 3 mg/kg, po administered as single dose prior to [14C]mevalonolactone injection measured after 1 hr by liquid scintillation counting.
Another data set has as its system Hepatocyte. In words: Inhibition of cholesterol synthesis in rat hepatocytes assessed as formation of cholesterol using [14C]mevalonolactone as substrate after 1 hr by liquid scintillation counting. The class given is functional, cell-based.
For data set [3], the system named is Rattus norvegicus. In words: Inhibition of cholesterol synthesis in Wistar rat at 1 mg/kg, po administered as single dose prior to [14C]mevalonolactone injection measured after 1 hr by liquid scintillation counting. The class given is functional. In outline: (§1)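 Rats given a single oral dose of 1 mg/kg; hepatic cholesterol synthesis inhibition (%) determined at 1, 4 and 7 h after dosing.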

The subject of data set [4] is Rattus norvegicus. In words: Inhibition of cholesterol synthesis in Wistar rat at 1 mg/kg, po administered as single dose prior to [14C]mevalonolactone injection measured after 4 hrs by liquid scintillation counting. The class given is functional. In outline:
as §1

Data set [5] deals with Rattus norvegicus. In words: Inhibition of cholesterol synthesis in Wistar rat at 1 mg/kg, po administered as single dose prior to [14C]mevalonolactone injection measured after 7 hrs by liquid scintillation counting. The class given is functional. The essentials:
as §1

The subject of data set [6] is marmosets. In words: Reduction in triglyceride level in marmosets at 30 mg/kg/day, po for 7 days. Type of data set: functional, Callitrichinae sp. Also noted: scale not given: the % may be the effect or the level left. In outline: (§2)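 Marmosets dosed orally at 30 mg/kg/day for 7 days. Plasma total, non-HDL and HDL cholesterol and triglyceride reported as mean percentage change from each animal's initial values (n = 7, 8). Significance was tested against initial values.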

Data set [7] concerns marmosets. In words: Reduction in HDL cholesterol level in marmosets at 30 mg/kg/day, po for 7 days. Type of data set: functional, Callitrichinae sp. Further details: scale not given: the % may be the effect or the level left. In outline: as §2
Data set [8] deals with Rattus norvegicus. In words: Inhibition of cholesterol synthesis in po dosed Wistar rat administered as single dose prior to [14C]mevalonolactone injection measured after 7 hrs by liquid scintillation counting. Type of data set: functional.
Data set [9] concerns Rattus norvegicus. In words: Inhibition of cholesterol synthesis in Wistar rat at 3 mg/kg, po in presence of [14C]acetic acid. The class given is functional, organism-based. Also noted: dose 3 mg/kg. In outline: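 Rats given a single 3 mg/kg oral dose; hepatic cholesterol synthesis inhibition expressed as % at 1 h post-dose.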
Data set [10] relates to marmosets. In words: Reduction in non-HDL cholesterol level in marmosets at 30 mg/kg/day, po for 7 days. Type of data set: functional, Callitrichinae sp. Also noted: scale not given: the % may be the effect or the level left. In outline: as §2
The subject of data set [11] is marmosets. In words: Reduction in total cholesterol level in marmosets at 30 mg/kg/day, po for 7 days. The class given is functional, Callitrichinae sp. Further details: scale not given: the % may be the effect or the level left. The essentials: as §2
Data set [12] has as its system Rattus norvegicus. In words: Drug uptake in rats liver assessed per gram of tissue at 3 mg/kg, po administered as single dose measured at 1 hr.
For data set [13], the system named is Rattus norvegicus. In words: Partition co-efficient, Kp in rats liver assessed per gram of tissue at 3 mg/kg, po administered as single dose measured at 1 hr.

The values that follow come from ChEMBL document CHEMBL2439948, “Discovery of DF-461, a Potent Squalene Synthase Inhibitor” (ACS Med Chem Lett, 2013).

pIC50: −log10 of the molar value. The source made the active and inactive calls. The calls are words filed in the database; no cut-off is given here.

The logD is the decadic logarithm of the distribution of all forms, ionised or not, between an organic phase and buffer at a given pH. As usually defined, the pIC50 is the negative decadic logarithm of the IC50, by convention in mol/L. Broadly, the inhibition in vivo is the share of the control response that was lost under treatment. In [1], `COc1cccc([C@H]2O[C@H](CCn3cc(C(=O)O)cn3)c3nnc(C)n3-c3ccc(Cl)cc32)c1OC` (relative stereo) registered a logD of -0.4. Further, the pIC50 against Squalene synthase was 7.44; in the data set with Hepatocyte, 6.54. The molecule further yielded an inhibition in vivo at 3 mg/kg in the data set on Rattus norvegicus [2] of 30%.
As for `COc1cccc([C@H]2O[C@H](CC(=O)O)c3nnc(C(F)(F)F)n3-c3ccc(Cl)cc32)c1OC(F)(F)F`, the inhibition in vivo at 1 mg/kg in the data set with Rattus norvegicus [3] is 77%; in the data set on Rattus norvegicus [4], 67%; with Rattus norvegicus [5], 48%. Besides, the negative logarithm of the IC50 (pIC50) against Squalene synthase was 9.15; in the data set on Hepatocyte, 7.55.
The term ED50 denotes the dose at which the effect has come halfway, by size or by number of responders. As to `COc1cccc([C@H]2O[C@H](CC(=O)O)c3nnc(C(F)(F)F)n3-c3ccc(Cl)cc32)c1Cl`, the inhibition in vivo at 1 mg/kg in the data set on Rattus norvegicus [3] came to 93%; with Rattus norvegicus [4], 77%; with Rattus norvegicus [5], 55%. Also, the Activity in the data set on marmosets [6] came out at 24%; in the data set with marmosets [7], 16%; with marmosets [10] it was 53%; in the data set on marmosets [11], 39%. This molecule also came in with an ED50 in the data set with Rattus norvegicus [8] of 0.11 mg/kg. The pIC50 is 8.96 against Squalene synthase and 7.72 in the data set on Hepatocyte. Moreover, the inhibition result with Rattus norvegicus [9] was “Active”.
In the case of `CCc1c(OC)cccc1[C@H]1O[C@H](CC(=O)O)c2nnc(C(F)(F)F)n2-c2ccc(Cl)cc21`, the inhibition in vivo at 1 mg/kg in the data set on Rattus norvegicus [3] is 76%; in the data set on Rattus norvegicus [4], 57%; in the data set with Rattus norvegicus [5] it was 21%. Also, the pIC50 against Squalene synthase is 9.44; in the data set on Hepatocyte it was 7.74.
As to `COc1cccc([C@H]2O[C@H](CCn3cc(C(=O)O)cn3)c3nnc(CF)n3-c3ccc(Cl)cc32)c1OC` (relative stereo), the pIC50 on Squalene synthase is 8.22; in the data set with Hepatocyte it was 7.11. The molecule also came in with an inhibition in vivo at 3 mg/kg with Rattus norvegicus [2] of 48%.
For the molecule `COc1cccc([C@H]2O[C@H](CC(=O)O)c3nnc(C(F)(F)F)n3-c3ccc(Cl)cc32)c1C`, the inhibition in vivo at 1 mg/kg with Rattus norvegicus [3] is 87%; in the data set on Rattus norvegicus [4], 69%; with Rattus norvegicus [5], 45%. The Activity is 34% in the data set with marmosets [6], 8% in the data set with marmosets [7], 42% with marmosets [10] and 32% in the data set on marmosets [11]. The negative-log IC50 (pIC50) against Squalene synthase is 9.07; in the data set on Hepatocyte, 7.34.
`CC(C)c1c(C(=O)Nc2ccccc2)c(-c2ccccc2)c(-c2ccc(F)cc2)n1CC[C@@H](O)C[C@@H](O)CC(=O)O`: the inhibition entry in the data set with Rattus norvegicus [9] was “Active”.
As for `COc1cccc([C@H]2O[C@H](CC(=O)N3CCC(CC(=O)O)CC3)C(=O)N(CC(C)(C)COC(C)=O)c3ccc(Cl)cc32)c1OC` [LAPAQUISTAT ACETATE], the Activity worked out at 25% in the data set with marmosets [6], 10% in the data set with marmosets [7], 19% in the data set with marmosets [10] and 17% with marmosets [11]. Further, it took a dose of 3.8 mg/kg to reach the 50% effect level with Rattus norvegicus [8] (ED50).
Take `COc1cccc([C@H]2O[C@H](CC(=O)O)c3nnc(C(F)(F)F)n3-c3ccc(Cl)cc32)c1OC`: the figures for the inhibition in vivo at 1 mg/kg in the data set with Rattus norvegicus [3], in the data set on Rattus norvegicus [4] and in the data set with Rattus norvegicus [5] were 88%, 78% and 45%, respectively. The Activity with marmosets [6] came to 29%; in the data set with marmosets [7], 3%; with marmosets [10], 44%; in the data set on marmosets [11], 29%. In the data set on Rattus norvegicus [12], this molecule had a concentration at 1 h of 1040 ng/g. The pIC50 is 8.80 against Squalene synthase and 7.42 in the data set on Hepatocyte. The molecule further registered a Kp at 1 h with Rattus norvegicus [13] of 66.
`COc1cccc([C@H]2O[C@H](CCn3cc(C(=O)O)cn3)c3nnc(C(F)(F)F)n3-c3ccc(Cl)cc32)c1OC` (relative stereo) gave a logD in [1] of 0.83. Further, the pIC50 was 8.49 at Squalene synthase and 6.89 in the data set with Hepatocyte. This molecule also showed an inhibition in vivo at 3 mg/kg in the data set with Rattus norvegicus [2] of 71%.
For `COc1cccc([C@H]2O[C@H](CCn3cc(C(=O)O)cn3)c3nnc(C(C)C)n3-c3ccc(Cl)cc32)c1OC` (relative stereo), in that order: 0.37, 7.96, 7.04 and 15%.
